Rows were chosen to be rich in hits. Some 1.1% of all compounds tested hit in one or more screens of this group.
proCasp3 act: activators of human procaspase-3. P42574. 0.11% of 330,000 active. recombinant procaspase-3 D3A, Ac-DEVD-pNA absorbance 405 nm. activation, % at 8.5 µM;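 active means activation above the mean of all tested compounds plus 3 SD, cut at about 21% in these data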
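material = Procaspase-3 D3A mutant | probe or stimulus = Ac-DEVD-pNA | compound = single dose, 8.5 µM nominal compound, 0.8% DMSO | timing = 1 h preincubation, 2 h reaction | measured by = 405 nm absorbance of p-nitroaniline, reads at 0 and 120 min | benchmarks = DMSO-only low control, 5 µM PC-3 D3A high control | repeats = singlicate, each compound tested once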
T cell modulator: modulates CD8 T cell binding to vesicles; AID 2052; 0.068% of 330,000 active; response (vesicle binding), % at 7 µM; 2C CD8+ T cell-vesicle binding, flow cytometry; stronger effect = lower value;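 active means response, share of CD8 T cells binding vesicles, and their 90th percentile fluorescence all below set limits, cut at about 80% in these data, passing the limit was not always enough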;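 further: values below 100% mean blocked vesicle binding to the CD8+ T cells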
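Incubation: binding step 1.5 h, 37 °C, antibody labelling 20 min, ice; system: murine 2C transgenic CD8+ T lymphocytes; technique: cytometric PE anti-B7-1 and Alexa647 anti-CD8 signals after 1% paraformaldehyde fixation; also added: QL9-charged Drosophila Ld/ICAM-1/B7-1 vesicles; control set: naked versus QL9-loaded vesicles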
aDG glyco up: alpha-DG glycosylation activation; activation, % at 10 µM; 0.22% of 360,000 active; Pro5-aDG cells, alpha-DG glycosylation AlphaScreen (IIH6); 0% Pro5, 100% B10-LARGE cell signal;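 active means activation of at least 8% versus controls, or a plate z-score of at least 8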;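 further: Pro5 are CHO cells carrying HIG-tagged alpha-DG that lacks glycosylation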
GRK2 inh: inhibitors of human GRK2 displacing RNA aptamer; bead flow cytometry, FAM-aptamer displacement from GRK2; inhibition of aptamer binding, % at 10 µM; 0.59% of 330,000 active; AID 488847;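 active means inhibition of aptamer binding above 40%, roughly 3 SD of noise, on plates passing a quality check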;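 further: median bead fluorescence of bound FAM aptamer so fluorescent compounds give negative values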
Target sequence (P25098 whole entry, looked up): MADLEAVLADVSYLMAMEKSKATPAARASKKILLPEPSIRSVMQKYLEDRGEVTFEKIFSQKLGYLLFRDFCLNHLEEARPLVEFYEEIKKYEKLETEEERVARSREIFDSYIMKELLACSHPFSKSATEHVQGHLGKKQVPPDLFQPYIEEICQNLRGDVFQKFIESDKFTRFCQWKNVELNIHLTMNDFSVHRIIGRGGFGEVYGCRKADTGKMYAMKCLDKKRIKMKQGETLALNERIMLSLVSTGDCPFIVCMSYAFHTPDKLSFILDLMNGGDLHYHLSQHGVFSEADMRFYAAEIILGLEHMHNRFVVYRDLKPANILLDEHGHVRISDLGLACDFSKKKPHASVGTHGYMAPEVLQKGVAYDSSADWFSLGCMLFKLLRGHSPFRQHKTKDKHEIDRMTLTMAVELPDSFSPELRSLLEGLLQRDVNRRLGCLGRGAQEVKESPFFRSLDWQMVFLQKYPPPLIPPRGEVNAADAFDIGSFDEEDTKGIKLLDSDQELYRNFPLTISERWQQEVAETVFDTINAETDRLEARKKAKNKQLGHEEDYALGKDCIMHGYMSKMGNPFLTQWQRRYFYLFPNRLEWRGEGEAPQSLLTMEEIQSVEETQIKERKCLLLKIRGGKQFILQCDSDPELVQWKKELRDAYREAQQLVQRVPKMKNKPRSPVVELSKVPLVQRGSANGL
CaV13 FRET inh: Primary screen for inhibitors of IQ motif and Ca2+-dependent inactivation inhibitor domain binding in CACNA1D, Förster resonance energy transfer in living cells, …. HEK cells, CFP/YFP FRET ICDI-IQ, plate reader, 10 min; percent FRET-ratio fall versus neutral wells. inhibition, % at 12.3 µM. 0.098% of 340,000 active. AID 743397;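 active means mean replicate inhibition of at least 30% and at least 1% of replicates passing that level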
procasp7 counter: activates human procaspase-7, counter-screen for procaspase-3 activators | P55210 | recombinant procaspase-7, Ac-DEVD-pNA absorbance 405 nm; D23A/D198A/D206A triple mutant, cannot self-cleave; scale: DMSO 0, 5 µM enzyme 100 | activation, % at 8.5 µM | 0.093% of 330,000 active;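 active means percent activation above the screen-wide mean plus 3 SD, cut at about 25% in these data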
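Detection: p-Nitroaniline absorbance at 405 nm, read at 0 and 120 min; system: Uncleavable procaspase-7 mutant enzyme; evaluation: % activation from two-timepoint absorbance difference, scaled to controls; times: 1 h enzyme–compound preincubation and 2 h substrate reaction, both 25 °C; buffer or medium: Zinc-free HEPES pH 7.4 with 300 mM NaCl, 0.01% Triton X-100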
GRK2 CP1: human GRK2 inhibition confirmation, cherry pick 1; shares compounds with GRK2 inh; bead-bound GRK2, FAM-aptamer displacement, flow cytometry; aptamer displacement, % at 10 µM; 4% of 2,000 active; AID 504451;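 active means aptamer displacement above 40%, near three times the noise of non-fluorescent compounds, on plates passing quality checks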;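 further: negative values mostly reflect intrinsic compound fluorescence rather than true enhancement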
Aptamer quench SP: quenches fluorescent RNA aptamer, GRK2 hit artifact; 2,000 tested, under 10 active; Carboxyfluorescein RNA aptamer on beads, flow cytometry quenching; stronger effect = lower value; fluorescence response (% of DMSO), % at 10 µM; shares compounds with GRK2 inh;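 active means compounds that quench the bead-bound fluorescent RNA probe, cutting fluorescence to under half of the solvent control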;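 further: counterscreen run without GRK2 so only probe quenching by compound is measured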
GRK2 CP2: human GRK2 inhibition confirmation, cherry pick 2; bead-bound GRK2, FAM-aptamer displacement, flow cytometry; shares compounds with GRK2 inh; 360 tested, under 10 active; inhibition of aptamer binding, % at 10 µM;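 active means inhibition of aptamer binding above 40%, about triple the noise seen with nonglowing compounds, on plates passing quality control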;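 further: negative values mostly come from compounds that fluoresce themselves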
FAM quench SP: quenches fluorescent RNA aptamer, GRK2 hit artifact | shares compounds with GRK2 inh | carboxyfluorescein RNA aptamer beads, flow cytometry quenching; stronger effect = lower value | fluorescence response vs DMSO, % at 10 µM | 360 tested, under 10 active;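 active means response vs DMSO under 50%, meaning signal dropped by over half, treated as fluorescence quencher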;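 further: labelled aptamer on streptavidin beads without GRK2 as a quench counter-screen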
aDG glyco conf: alpha-DG glycosylation activation, confirmation | shares compounds with aDG glyco up | Pro5-aDG cells, IIH6 AlphaLISA; scaled to LARGE-overexpressing B10 cells as 100% | AID 651671 | activation, % at 10 µM (by protocol) | 17% of 600 active;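 active means activation of at least 7% in one or more replicates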;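 further: cells exposed to compound for two days before detection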
A number is an active result; n = inactive; x = no result given.

SMILES	proCasp3 act	T cell modulator	aDG glyco up	GRK2 inh	CaV13 FRET inh	procasp7 counter	aDG glyco conf	others
O=[N+]([O-])c1cccnc1N1CCN(c2ccccc2F)CC1	n	n	n	46	x	n	x	GRK2 CP1=n;Aptamer quench SP=n
CN(C)c1nc(-c2ccccc2)cc(C(F)(F)F)c1C#N	n	n	n	n	x	n	x
Cc1cc(-c2nn(-c3ccccc3)cc2/C=C2\SC(N)=NC2=O)ccc1OC(C)C	n	n	6.0	n	n	n	n
CC(OC(=O)c1ccc(Cl)nc1)C(=O)NCc1ccc2c(c1)OCO2 (stereo not drawn)	n	n	7.2	n	n	n	n
Cc1cc(C)n(-c2nc(NCCCN(C)C)c3c4c(sc3n2)CCCC4)n1	n	n	2.7	n	n	n	11
CCCc1cc(C(=O)OC)c2ccccc2n1	n	n	n	n	n	n	x
CCOC(=O)c1c(C)[nH]c(C(=O)OCC(=O)Nc2cc(Cl)ccc2OC)c1C	n	n	n	n	n	n	x
CCOC(=O)c1c(C)nc(C)c(C(=O)OCC)c1-c1ccc(O)c(OC)c1	n	n	n	n	n	n	x
Cc1cccc(OCc2nnc(SCC(=O)Nc3ccc(N4CCOCC4)cc3)o2)c1	n	n	n	n	n	n	x
CN(CC(=O)Nc1cccc(F)c1)C(=O)c1ccc(N2C(=O)c3ccccc3C2=O)cc1	n	n	5.1	n	n	n	n	GRK2 CP1=n;Aptamer quench SP=n
CC(=O)c1ccc(N2CCC(c3cc(-c4ccc(Cl)cc4Cl)n[nH]3)CC2)c([N+](=O)[O-])c1	n	n	8.8	n	n	n	n
CCCCn1c(N)c(N(CCOC)C(=O)CCNC(=O)NC23CC4CC(CC(C4)C2)C3)c(=O)[nH]c1=O	x	x	n	x	n	x	x
O=C(NCCN1CCOCC1)c1ccc(Cl)c(S(=O)(=O)N2CCCCCC2)c1	n	n	4.7	n	n	n	n
Cc1cc2c3c([nH]c2cc1S(=O)(=O)N1CCC2(CC1)OCCO2)CC(C)(C)CC3=O	n	n	n	n	n	n	x
COc1ccc(/C(CC2(O)C(=O)Nc3ccccc32)=N\O)cc1 (stereo not drawn)	n	n	6.6	n	n	n	n
Cc1ccccc1CS(=O)(=O)CC(O)CN1CCCC1=O (stereo not drawn)	n	n	n	n	n	n	x
CCOc1ccc(N(CC(=O)NCc2ccccc2)S(C)(=O)=O)cc1	n	n	n	n	x	n	x
CN(Cc1cccnc1)Cc1c(C(=O)N2CCc3ccccc3C2)nc2ccc(Cl)cn12	n	n	n	93.0	n	n	x	GRK2 CP1=n;Aptamer quench SP=n
CCc1ccc(C(CNC(=O)c2ccc3c(=O)n(-c4ccccc4F)c(=S)[nH]c3c2)N(C)C)cc1 (stereo not drawn)	n	n	10	n	n	n	6.9
O=S(=O)(CS(=O)(=O)c1ccccc1Br)c1ccccc1Br	x	x	x	x	n	x	x
Cc1nc(SCC(=O)Nc2cc(C(N)=O)cc(C(N)=O)c2)c2c(C)c(C)sc2n1	n	n	9.0	n	n	n	13
CC1CCCN(S(=O)(=O)c2ccc(C(=O)Nc3sc4c(c3C(N)=O)CCN(C)C4)cc2)C1 (stereo not drawn)	n	n	48	n	n	n	3.7
O=C(NCCc1ccccc1)c1ccc(-c2ccc(F)cc2)o1	n	n	5.1	n	n	n	n
N#Cc1ccsc1NC(=O)c1ccc2ncsc2c1	x	x	15	x	n	x	5.5
CCC1CCCCN1Cc1nc2c(c(=O)n(C)c(=O)n2C)n1CC(C)C (stereo not drawn)	n	n	n	n	n	n	x	GRK2 CP1=n;Aptamer quench SP=n
SMILES	proCasp3 act	T cell modulator	aDG glyco up	GRK2 inh	CaV13 FRET inh	procasp7 counter	aDG glyco conf	others
CCN1CCN(c2cc(C)c3cc(NC(=S)N(C)Cc4ccccc4)ccc3n2)CC1	n	n	n	n	n	n	x	GRK2 CP1=n;Aptamer quench SP=n
CCCCCOc1ccc(NC(=O)C(=O)NCC2CCCN2CC)cc1 (stereo not drawn)	n	n	11	n	n	n	15
Cc1ccc(S(=O)(=O)c2c(N)n(Cc3ccco3)c3nc4ccccc4nc23)cc1C	n	n	40	n	n	n	n
CCCCS(=O)(=O)N1CCCc2nc(-c3ccc(OC)cc3)ccc21	x	x	x	x	n	x	x
C[C@H](CO)N1C[C@H](C)[C@H](CN(C)C(=O)Nc2cccc(F)c2)OCc2cnnn2CCCC1=O	x	x	x	x	n	x	x
O=C(CCc1ccc(Oc2cc([N+](=O)[O-])cc([N+](=O)[O-])c2)cc1)NC1CCCC1	n	n	n	99	n	n	x	GRK2 CP1=n;Aptamer quench SP=n
COc1ccccc1-c1nnc(SCC(=O)NC2CCCCC2)n1C	n	n	n	n	n	n	x
CCC1Nc2ncnc(N3CCc4ccccc4C3)c2N(Cc2ccc(Cl)cc2)C1=O (stereo not drawn)	n	n	16	n	n	n	n
CC(=O)Nc1ccc(OC(=O)c2cc3cc(Br)ccc3oc2=O)cc1	n	n	n	n	n	n	x
Cc1ccccc1-n1ccnc1SCC(=O)NC1CCCC1	n	n	n	49.0	n	n	x	GRK2 CP1=n;Aptamer quench SP=n
O=C(N/N=C/c1ccc([N+](=O)[O-])o1)c1cc2c(ccc3ccccc32)o1	x	x	n	x	n	x	x
O=C(NC(=S)NC1CCS(=O)(=O)C1)c1ccccc1 (stereo not drawn)	n	n	n	n	n	n	x
Cc1ccc2ccc3cccnc3c2n1	n	n	3.6	n	n	n	4.7
Clc1ccccc1OCCn1cnc2ccccc21	n	n	n	n	n	n	x
COC(=O)[C@@H](Cc1ccc(O)cc1)NC(=O)[C@H]1O[C@@H](n2cnc3c(=O)[nH]c(N)nc32)[C@H](O)[C@@H]1O	x	x	x	x	n	x	x
Cc1noc(C)c1S(=O)(=O)N(C)C[C@@H]1OCc2cn(nn2)CCCC(=O)N([C@H](C)CO)C[C@H]1C	x	x	x	x	n	x	x
CCOC(=O)N1CCN(C(=O)c2ccc3c(=O)n(-c4ccccc4F)c(=S)[nH]c3c2)CC1	n	n	n	n	n	n	x

High-throughput results from PubChem BioAssay.
